Source: the M2OR odorant receptor database
Substitutions are numbered along the chain they refer to.

Legend:
Conditions in all cases: stereoisomer not certain
[1] = biological target: T1, OR1F12P (Homo sapiens) (UniProt Q8NHA8)
T1 sequence (whole entry): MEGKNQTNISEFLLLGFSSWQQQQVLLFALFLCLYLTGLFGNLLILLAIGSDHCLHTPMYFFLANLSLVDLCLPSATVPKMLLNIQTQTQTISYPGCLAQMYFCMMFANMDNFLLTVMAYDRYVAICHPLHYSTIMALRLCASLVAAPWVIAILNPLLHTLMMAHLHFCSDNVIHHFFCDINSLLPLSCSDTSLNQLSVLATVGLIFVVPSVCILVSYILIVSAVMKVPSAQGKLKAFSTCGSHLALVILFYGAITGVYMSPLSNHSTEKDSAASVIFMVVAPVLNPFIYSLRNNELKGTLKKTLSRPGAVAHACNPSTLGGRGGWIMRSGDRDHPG
In short: (§1)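 Each entry records the cell line, G-protein, co-transfected protein and tags used. Methods varied with the source, often transient luciferase assays in mammalian cell lines. A receptor–molecule pair is called responsive (active) if the original authors judged its signal statistically different from baseline and non-responsive (inactive) otherwise.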

[2] = test system: T2, OR1F1
T2 sequence (whole entry): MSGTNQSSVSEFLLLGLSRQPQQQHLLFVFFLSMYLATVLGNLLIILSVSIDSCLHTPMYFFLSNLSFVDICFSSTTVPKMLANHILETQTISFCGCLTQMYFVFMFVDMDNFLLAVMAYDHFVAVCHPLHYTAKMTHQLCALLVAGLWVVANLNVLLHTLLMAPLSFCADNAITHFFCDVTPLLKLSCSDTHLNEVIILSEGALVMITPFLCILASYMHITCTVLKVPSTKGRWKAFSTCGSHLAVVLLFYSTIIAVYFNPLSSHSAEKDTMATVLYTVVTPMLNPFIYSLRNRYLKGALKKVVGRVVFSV
In short: as §1

[3] = biological target: T3, OR1G1 (Homo sapiens) (UniProt P47890)
T3 sequence (whole entry): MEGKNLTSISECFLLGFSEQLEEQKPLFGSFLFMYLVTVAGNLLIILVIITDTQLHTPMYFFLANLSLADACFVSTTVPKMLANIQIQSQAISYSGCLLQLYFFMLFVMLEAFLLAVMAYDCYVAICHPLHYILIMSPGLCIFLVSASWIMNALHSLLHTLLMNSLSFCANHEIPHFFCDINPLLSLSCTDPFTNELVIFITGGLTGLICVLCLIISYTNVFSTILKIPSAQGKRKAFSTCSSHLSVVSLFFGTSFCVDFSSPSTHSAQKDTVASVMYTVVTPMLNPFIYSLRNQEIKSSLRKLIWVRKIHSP
In short: as §1

[4] = biological target: T4, OR1I1 (Homo sapiens) (UniProt O60431)
T4 sequence (whole entry): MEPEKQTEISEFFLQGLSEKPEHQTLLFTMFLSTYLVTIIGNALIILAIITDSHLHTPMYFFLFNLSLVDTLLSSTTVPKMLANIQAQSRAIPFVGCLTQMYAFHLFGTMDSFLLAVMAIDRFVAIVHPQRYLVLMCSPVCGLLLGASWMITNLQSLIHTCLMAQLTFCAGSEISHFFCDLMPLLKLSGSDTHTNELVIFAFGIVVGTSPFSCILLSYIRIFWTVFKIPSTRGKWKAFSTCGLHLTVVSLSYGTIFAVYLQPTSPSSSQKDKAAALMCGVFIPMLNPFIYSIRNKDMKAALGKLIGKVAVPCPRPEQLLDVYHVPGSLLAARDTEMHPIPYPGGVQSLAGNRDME
In short: as §1

[5] = biological target: T5, OR1J1 (Homo sapiens) (UniProt Q8NGS3)
T5 sequence (whole entry): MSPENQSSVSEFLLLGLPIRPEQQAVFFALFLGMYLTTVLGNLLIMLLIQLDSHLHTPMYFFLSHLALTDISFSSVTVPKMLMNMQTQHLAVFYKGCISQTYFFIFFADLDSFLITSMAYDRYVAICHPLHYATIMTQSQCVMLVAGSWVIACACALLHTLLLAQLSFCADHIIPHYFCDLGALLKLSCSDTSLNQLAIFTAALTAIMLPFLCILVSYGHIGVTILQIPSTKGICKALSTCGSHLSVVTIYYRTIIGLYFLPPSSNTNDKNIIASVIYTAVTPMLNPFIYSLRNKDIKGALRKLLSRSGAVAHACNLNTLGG
In short: as §1

[6] = biological target: T6, OR1J2 (Homo sapiens) (UniProt Q8NGS2)
T6 sequence (whole entry): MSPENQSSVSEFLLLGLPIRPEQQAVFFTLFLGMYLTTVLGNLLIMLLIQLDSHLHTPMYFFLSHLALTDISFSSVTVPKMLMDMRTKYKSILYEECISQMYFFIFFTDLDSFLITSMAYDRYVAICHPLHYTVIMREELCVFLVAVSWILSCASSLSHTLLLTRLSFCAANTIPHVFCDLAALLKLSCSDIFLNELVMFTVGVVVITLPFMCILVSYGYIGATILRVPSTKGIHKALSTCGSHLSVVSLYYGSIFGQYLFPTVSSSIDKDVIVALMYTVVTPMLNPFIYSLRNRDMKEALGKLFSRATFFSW
In short: as §1

[7] = biological target: T7, OR1J4 (Homo sapiens) (UniProt Q8NGS1)
T7 sequence (whole entry): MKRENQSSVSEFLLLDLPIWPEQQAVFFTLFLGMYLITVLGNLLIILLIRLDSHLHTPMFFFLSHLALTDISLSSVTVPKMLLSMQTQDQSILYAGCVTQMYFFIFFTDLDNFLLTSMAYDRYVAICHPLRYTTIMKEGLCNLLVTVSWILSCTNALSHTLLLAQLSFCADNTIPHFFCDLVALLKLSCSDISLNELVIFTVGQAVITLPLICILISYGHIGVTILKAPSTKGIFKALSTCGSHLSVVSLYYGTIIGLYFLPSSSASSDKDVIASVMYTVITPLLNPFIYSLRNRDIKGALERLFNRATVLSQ
In short: as §1

[8] = biological target: T8, OR1K1 (Homo sapiens) (UniProt Q8NGR3)
T8 sequence (whole entry): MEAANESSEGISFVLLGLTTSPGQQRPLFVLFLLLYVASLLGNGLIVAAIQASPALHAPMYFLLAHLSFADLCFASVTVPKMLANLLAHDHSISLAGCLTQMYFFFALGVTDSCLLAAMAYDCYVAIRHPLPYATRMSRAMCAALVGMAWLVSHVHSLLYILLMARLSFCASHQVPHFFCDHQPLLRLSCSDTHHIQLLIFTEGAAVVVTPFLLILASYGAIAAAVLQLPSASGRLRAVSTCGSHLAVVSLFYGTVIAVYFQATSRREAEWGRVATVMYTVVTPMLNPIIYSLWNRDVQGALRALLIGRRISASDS
In short: as §1

[9] = biological target: T9, OR1L1 (Homo sapiens) (UniProt Q8NH94)
T9 sequence (whole entry): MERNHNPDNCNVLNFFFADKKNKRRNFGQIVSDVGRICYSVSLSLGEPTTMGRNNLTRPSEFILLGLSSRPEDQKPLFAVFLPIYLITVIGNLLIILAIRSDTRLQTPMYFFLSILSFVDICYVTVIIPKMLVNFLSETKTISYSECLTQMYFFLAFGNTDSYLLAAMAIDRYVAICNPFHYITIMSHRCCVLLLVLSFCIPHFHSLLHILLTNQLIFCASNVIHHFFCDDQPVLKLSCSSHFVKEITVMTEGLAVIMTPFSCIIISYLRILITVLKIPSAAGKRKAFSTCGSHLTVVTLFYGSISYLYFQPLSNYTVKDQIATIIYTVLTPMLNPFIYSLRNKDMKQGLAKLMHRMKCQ
In short: as §1

[10] = biological target: T10, OR1L3 (Homo sapiens) (UniProt Q8NH93)
T10 sequence (whole entry): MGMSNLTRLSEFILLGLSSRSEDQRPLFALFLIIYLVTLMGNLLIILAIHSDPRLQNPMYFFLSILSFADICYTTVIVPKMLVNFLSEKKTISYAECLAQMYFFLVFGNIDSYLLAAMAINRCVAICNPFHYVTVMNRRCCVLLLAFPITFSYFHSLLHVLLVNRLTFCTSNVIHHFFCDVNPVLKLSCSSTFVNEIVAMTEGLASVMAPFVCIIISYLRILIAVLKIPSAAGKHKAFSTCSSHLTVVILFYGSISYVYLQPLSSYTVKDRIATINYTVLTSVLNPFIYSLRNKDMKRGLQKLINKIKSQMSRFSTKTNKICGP
In short: as §1

[11] = biological target: T11, OR1L4 (Homo sapiens) (UniProt Q8NGR5)
T11 sequence (whole entry): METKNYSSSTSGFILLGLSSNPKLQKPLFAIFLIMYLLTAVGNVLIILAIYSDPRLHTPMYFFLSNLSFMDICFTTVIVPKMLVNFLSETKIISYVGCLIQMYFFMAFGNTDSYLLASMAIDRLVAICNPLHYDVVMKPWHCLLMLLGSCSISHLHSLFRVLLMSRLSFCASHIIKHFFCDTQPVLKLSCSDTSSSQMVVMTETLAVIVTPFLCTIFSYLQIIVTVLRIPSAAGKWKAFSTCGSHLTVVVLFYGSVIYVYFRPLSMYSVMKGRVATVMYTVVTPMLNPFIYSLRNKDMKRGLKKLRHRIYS
In short: as §1

[12] = test system: T12, OR1L4
T12 sequence (whole entry): T11 sequence (whole entry) with G234R
In short: as §1

[13] = biological target: T13, OR1L6 (Homo sapiens) (UniProt Q8NGR2)
T13 sequence (whole entry): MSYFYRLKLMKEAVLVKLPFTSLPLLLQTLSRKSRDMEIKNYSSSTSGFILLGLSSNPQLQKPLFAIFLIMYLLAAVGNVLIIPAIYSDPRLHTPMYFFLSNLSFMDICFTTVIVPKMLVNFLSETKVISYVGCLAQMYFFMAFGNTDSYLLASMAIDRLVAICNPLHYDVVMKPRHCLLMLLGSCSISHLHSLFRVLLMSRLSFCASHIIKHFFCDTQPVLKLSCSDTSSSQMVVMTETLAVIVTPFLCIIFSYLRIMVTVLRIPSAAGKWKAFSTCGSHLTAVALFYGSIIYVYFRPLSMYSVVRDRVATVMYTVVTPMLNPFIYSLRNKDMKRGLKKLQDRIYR
In short: as §1

[14] = biological target: T14, OR1L8 (Homo sapiens) (UniProt Q8NGR8)
T14 sequence (whole entry): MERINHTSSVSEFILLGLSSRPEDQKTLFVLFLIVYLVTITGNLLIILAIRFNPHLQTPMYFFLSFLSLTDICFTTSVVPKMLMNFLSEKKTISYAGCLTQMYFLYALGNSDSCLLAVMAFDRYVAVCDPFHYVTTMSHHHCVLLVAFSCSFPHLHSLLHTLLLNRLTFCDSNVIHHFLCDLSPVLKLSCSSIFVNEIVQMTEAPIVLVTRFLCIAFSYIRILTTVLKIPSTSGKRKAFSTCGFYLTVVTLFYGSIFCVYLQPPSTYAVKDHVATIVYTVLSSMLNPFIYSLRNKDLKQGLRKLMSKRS
In short: as §1

[15] = test system: T15, OR1L8 T27P R211P
T15 sequence (whole entry): T14 sequence (whole entry) with T27P, R211P
In short: as §1

[16] = biological target: T16, OR1M1 (Homo sapiens) (UniProt Q8NGA1)
T16 sequence (whole entry): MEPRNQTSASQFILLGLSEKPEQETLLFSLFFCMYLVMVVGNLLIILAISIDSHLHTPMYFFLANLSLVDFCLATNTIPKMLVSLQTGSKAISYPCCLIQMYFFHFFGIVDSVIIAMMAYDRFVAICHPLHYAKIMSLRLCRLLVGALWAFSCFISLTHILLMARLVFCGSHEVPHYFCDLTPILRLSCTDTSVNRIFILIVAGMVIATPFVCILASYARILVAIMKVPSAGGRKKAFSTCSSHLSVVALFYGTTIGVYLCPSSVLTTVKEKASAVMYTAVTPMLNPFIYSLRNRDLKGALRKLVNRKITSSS
In short: as §1

[17] = biological target: T17, OR1N1 (Homo sapiens) (UniProt Q8NGS0)
T17 sequence (whole entry): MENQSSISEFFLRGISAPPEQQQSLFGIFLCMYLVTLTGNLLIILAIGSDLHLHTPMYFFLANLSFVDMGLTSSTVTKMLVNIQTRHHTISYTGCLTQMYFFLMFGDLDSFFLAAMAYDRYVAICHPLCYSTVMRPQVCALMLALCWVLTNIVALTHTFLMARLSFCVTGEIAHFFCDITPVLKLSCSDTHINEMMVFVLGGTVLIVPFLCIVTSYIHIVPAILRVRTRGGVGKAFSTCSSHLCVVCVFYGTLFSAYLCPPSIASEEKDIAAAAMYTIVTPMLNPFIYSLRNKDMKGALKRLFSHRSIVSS
In short: as §1

[18] = test system: T18, OR1N2 W37R
T18 sequence (whole entry): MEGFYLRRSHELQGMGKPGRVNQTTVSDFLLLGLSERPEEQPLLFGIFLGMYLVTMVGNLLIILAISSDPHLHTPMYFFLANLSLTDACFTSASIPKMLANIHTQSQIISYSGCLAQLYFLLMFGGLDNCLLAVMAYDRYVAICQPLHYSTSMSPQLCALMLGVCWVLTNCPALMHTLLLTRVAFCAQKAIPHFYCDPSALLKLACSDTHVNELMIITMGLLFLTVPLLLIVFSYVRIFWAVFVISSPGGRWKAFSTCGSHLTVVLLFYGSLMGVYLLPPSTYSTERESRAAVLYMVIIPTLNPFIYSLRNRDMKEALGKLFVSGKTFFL
In short: as §1

[19] = test system: T19, OR1L1
T19 sequence (whole entry): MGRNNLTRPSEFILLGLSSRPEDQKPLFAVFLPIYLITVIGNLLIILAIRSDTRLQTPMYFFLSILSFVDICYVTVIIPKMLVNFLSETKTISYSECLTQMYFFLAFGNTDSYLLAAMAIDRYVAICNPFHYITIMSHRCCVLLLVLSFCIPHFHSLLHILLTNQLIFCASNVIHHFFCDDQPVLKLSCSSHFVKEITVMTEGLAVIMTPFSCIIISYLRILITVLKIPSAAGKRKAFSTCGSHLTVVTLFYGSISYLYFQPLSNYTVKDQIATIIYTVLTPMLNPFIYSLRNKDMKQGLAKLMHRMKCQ
In short: as §1

[20] = test system: T20, OR1L6
T20 sequence (whole entry): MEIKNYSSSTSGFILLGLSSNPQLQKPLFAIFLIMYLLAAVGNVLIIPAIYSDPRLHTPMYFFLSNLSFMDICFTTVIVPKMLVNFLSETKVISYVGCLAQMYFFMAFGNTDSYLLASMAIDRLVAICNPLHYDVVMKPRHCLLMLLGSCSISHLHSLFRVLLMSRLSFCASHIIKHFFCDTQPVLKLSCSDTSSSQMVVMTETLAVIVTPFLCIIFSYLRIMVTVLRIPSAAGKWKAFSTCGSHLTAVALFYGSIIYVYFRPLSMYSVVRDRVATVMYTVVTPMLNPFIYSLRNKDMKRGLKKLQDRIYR
In short: as §1

Measured: odorant receptor agonist call

CCCCCCC=CCCC=O
not listed: [19] | [20]
inactive: all other assays above

CCCCCCCC(=O)[O-].[H+]
inactive: [3]

Cc1cnc(C)c(C)n1
not listed: [9] | [13]
inactive: all other assays above
